Source: ChEMBL document CHEMBL4414612, “Synthesis and Pharmacological Evaluation of 1-Phenyl-3-Thiophenylurea Derivatives as Cannabinoid Type-1 Receptor Allosteric Modulators” (J Med Chem, 2019)

Tests used:
Cannabinoid receptor 1 [1] = molecular target: T1, Cannabinoid receptor 1 (Homo sapiens, UniProt P21554); test: Displacement of [3H]CP55,940 from human CB1 receptor
Cannabinoid receptor 1 [2] = molecular target: T1, Cannabinoid receptor 1; test: Inverse agonist activity at human CB1 receptor expressed in HEK293 cell membranes assessed as suppression of [35S]GTPgammaS binding at 10 uM incubated for 60 mins by scintillation counting method; conditions: hek293, 1 h
Method in brief: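 Inverse agonism on human CB1-HEK293 membranes: compounds were incubated 60 min with 0.1 nM [35S]GTPγS and 30 µM GDP, with no CP55,940 present. Buffer was Tris/MgCl2/EGTA pH 7.4 with 0.5% BSA, at 30 °C. Binding was read by filtration and scintillation counting and normalized to basal (vehicle = 0%).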

Cannabinoid receptor 2 [3] = molecular target: T2, Cannabinoid receptor 2 (Homo sapiens, UniProt P34972); test: (§1) Antagonist activity at human CB2 receptor expressed in CHO cells co-expressing Galpha16 assessed as inhibition of EC80 CP55,940-induced calcium mobilization preincubated for 15 mins followed by […] addition measured at 1 sec interval for 90 secs by calcium-5 dye based FLIPR assay; format: functional, cell-based
Method in brief: (§2)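 CB2 antagonist mode in stable human CB2-CHO-RD-HGA16 cells. Cells were dye-loaded, then pretreated with compound for 15 min at 37 °C. CP55,940 was added at its EC80 at the 10 s point, and calcium fluorescence was recorded every 1 s over 90 s.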

Cannabinoid receptor 2 [4] = molecular target: T2, Cannabinoid receptor 2; test: Agonist activity at human CB2 receptor expressed in CHO cells co-expressing Galpha16 assessed as increase in calcium mobilization at 10 uM measured at 1 sec interval for 90 secs by calcium-5 dye based FLIPR assay relative to CP55,940; format: functional, cell-based
Cannabinoid receptor 2 [5] = molecular target: T2, Cannabinoid receptor 2; test: as §1, with “mobilization at 10 uM” for “mobilization”, “assay relative to CP55,940” for “assay”; format: functional, cell-based; method in brief: as §2
Cannabinoid receptor 1 [6] = molecular target: T1, Cannabinoid receptor 1; test: Agonist activity at human CB1 receptor expressed in CHO-RD-HGA16 cells co-expressing Galpha16 assessed as suppression stimulation of calcium mobilization incubated for 45 mins by Calcium 5 dye based FLIPR assay relative to CP55,940; format: functional, cell-based
Method in brief: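 CHO-RD-HGA16 cells stably expressing human CB1 (with Galpha16), plated overnight and loaded with Calcium 5 dye for 45 min at 37 °C. […] Compound was added by the FLIPR Tetra at the 10 s point as a single concentration, and fluorescence (485/525 nm) was read every 1 s for 90 s. RFU were expressed as % of CP55,940 Emax.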

Cannabinoid receptor 1 [7] = molecular target: T1, Cannabinoid receptor 1; test: Allosteric modulator activity at human CB1 receptor expressed in HEK293 cell membranes assessed as suppression of 100 nM CP55,940-induced [35S]GTPgammaS binding incubated for 60 mins by scintillation counting method; format: functional
Cannabinoid receptor 1 [8] = molecular target: T1, Cannabinoid receptor 1; test: Allosteric modulator activity at human CB1 receptor expressed in CHO-RD-HGA16 cells co-expressing Galpha16 assessed as suppression of 100 nM CP55,940-induced calcium mobilization pre-incubated for 15 mins by Calcium 5 dye based FLIPR assay; format: functional, cell-based
Cannabinoid receptor 1 [9] = molecular target: T3, Cannabinoid receptor 1 (Mus musculus, UniProt P47746); test: Allosteric modulator activity at CB1 receptor in mouse cerebellar membranes assessed as suppression of 100 nM CP55,940-induced [35S]GTPgammaS binding incubated for 60 mins by scintillation counting method; format: functional, cell membranes, Cerebellum, Membrane
[10] = Half life in rat liver microsomes; format: ADME, Microsome
Method in brief: (§3)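 Rat liver microsomes (0.5 mg/mL protein) in 100 mM potassium phosphate pH 7.4 at 37 °C with 1 mM NADPH. Samples were taken at 0, 5, 15, 30 and 45 min, quenched with cold acetonitrile containing internal standards, and analysed by LC/MS/MS. Half-life and clearance were calculated; two independent experiments in duplicate.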

[11] = Clearance in rat liver microsomes in presence of NADPH incubated up to 45 mins by LC-MS/MS analysis; format: ADME, Microsome; conditions: liver microsomes, read-out: CLH; method in brief: as §3
[12] = Half life in rat liver microsomes in presence of NADPH by LC-MS/MS analysis; format: ADME, Microsome; conditions: liver microsomes; method in brief: as §3
[13] = Apparent permeability from basolateral to apical side in MDCK-MDR1 cells incubated up to 90 mins by LC-MS/MS analysis; format: ADME, cell-based, Canis lupus familiaris; conditions: dog
Method in brief: (§4)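 MDCK-MDR1 cells were grown 3 days on Transwell supports and preincubated 30 min at 37 °C in HBSS with 10 mM HEPES and 0.25% BSA, pH 7.4, with TEER checked. Test article (10 µM) was added to the apical (A-to-B) or basolateral (B-to-A) donor side at 37 °C with light agitation. Receiver samples were taken at 30, 60 and 90 min for LC-MS/MS. Papp = (dQ/dt)/(A·Ci·60).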

[14] = Apparent permeability from apical to basolateral side in MDCK-MDR1 cells incubated up to 90 mins by LC-MS/MS analysis; format: ADME, cell-based, Canis lupus familiaris; conditions: dog; method in brief: as §4
Cannabinoid receptor 1 [15] = molecular target: T3, Cannabinoid receptor 1; test: Allosteric antagonist activity at mouse CB1 receptor by GTPgammaS assay; format: functional
Method in brief: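 Cerebellar membranes from male ICR mice (6-8 weeks), preincubated 10 min with adenosine deaminase (3 units/ml) in Tris/MgCl2/EGTA buffer, pH 7.4. Membranes (10 µg) pre-equilibrated 30 min with modulator, CP55,940 (100 nM; some also at 1 µM), 30 µM GDP and 0.5% BSA, then 0.1 nM [35S]GTPγS for 60 min at 30 °C.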

Cannabinoid receptor 1 [16] = molecular target: T3, Cannabinoid receptor 1; test: Allosteric modulator activity at CB1 receptor in mouse cerebellar membranes assessed as suppression of 1 uM CP55,940-induced [35S]GTPgammaS binding incubated for 60 mins by scintillation counting method; format: functional, cell membranes, Cerebellum, Membrane
[17] = Kinetic solubility in phosphate buffer at 400 uM incubated for 2 hrs by LC-MS/MS analysis; format: physicochemical; conditions: read-out: Kinetic_solubility
Method in brief: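 A 20 mM DMSO stock was diluted into phosphate buffer to a targeted 400 µM and vortexed 2 h at room temperature. Three independent experiments in duplicate.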

T2 sequence (P34972 whole entry): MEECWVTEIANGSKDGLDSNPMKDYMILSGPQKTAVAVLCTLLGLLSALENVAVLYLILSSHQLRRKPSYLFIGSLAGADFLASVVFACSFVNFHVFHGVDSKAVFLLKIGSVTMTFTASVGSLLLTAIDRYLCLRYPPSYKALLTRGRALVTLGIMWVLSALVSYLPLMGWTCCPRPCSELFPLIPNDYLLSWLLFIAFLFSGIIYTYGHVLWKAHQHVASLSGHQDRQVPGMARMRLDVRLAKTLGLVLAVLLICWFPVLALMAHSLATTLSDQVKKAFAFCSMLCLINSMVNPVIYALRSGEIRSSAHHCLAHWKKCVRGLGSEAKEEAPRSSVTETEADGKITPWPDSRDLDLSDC
T1 sequence (P21554 whole entry): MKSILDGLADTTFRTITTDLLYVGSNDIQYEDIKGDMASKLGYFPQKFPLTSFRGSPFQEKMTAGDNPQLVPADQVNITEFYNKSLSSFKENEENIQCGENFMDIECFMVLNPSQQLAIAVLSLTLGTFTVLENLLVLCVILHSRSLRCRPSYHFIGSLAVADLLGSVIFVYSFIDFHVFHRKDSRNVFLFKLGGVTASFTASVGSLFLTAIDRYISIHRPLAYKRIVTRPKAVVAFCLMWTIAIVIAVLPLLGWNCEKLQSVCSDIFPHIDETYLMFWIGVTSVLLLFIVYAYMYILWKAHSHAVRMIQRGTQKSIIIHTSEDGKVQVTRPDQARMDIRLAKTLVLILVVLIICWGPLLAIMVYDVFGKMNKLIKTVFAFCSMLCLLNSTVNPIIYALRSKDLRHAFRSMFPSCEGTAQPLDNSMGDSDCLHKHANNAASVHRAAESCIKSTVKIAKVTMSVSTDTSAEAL
T3 sequence (P47746 whole entry): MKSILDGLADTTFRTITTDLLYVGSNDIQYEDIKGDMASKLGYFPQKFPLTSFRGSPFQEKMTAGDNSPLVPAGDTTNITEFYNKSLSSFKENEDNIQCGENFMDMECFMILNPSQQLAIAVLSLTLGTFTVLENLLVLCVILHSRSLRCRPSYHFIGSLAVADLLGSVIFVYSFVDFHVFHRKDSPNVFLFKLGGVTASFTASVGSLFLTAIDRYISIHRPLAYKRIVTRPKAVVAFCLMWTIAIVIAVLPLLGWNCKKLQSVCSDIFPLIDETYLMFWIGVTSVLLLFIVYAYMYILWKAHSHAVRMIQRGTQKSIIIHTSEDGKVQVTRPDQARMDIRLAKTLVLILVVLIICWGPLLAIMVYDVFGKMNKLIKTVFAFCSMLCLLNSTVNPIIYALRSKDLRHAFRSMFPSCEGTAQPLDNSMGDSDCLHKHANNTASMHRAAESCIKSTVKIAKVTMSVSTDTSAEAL

| Emax (Cannabinoid receptor 2 [4]) [%] | SMILES | inhibition (INH) (Cannabinoid receptor 1 [2]) | IC50 (Cannabinoid receptor 2 [3]) [µM] | inhibition (Cannabinoid receptor 2 [5]) [%] | other results |
| --- | --- | --- | --- | --- | --- |
| < 10 | O=C(Nc1ccc(Cl)cc1)N[C@H]1C[C@@H]1c1ccccc1 (relative stereo) | Active | > 10 | < 50 | Emax (Cannabinoid receptor 1 [6]): < 30% |
| < 10 | O=C(Nc1ccc(Cl)cc1)Nc1ccc(-c2cccnc2)s1 | Active | > 10 | < 50 |  |
| < 10 | O=C(Nc1ccc(Cl)cc1)N[C@H]1C[C@H]1c1ccccc1 (relative stereo) | Active | > 10 | < 50 | Emax (Cannabinoid receptor 1 [6]): < 30% |
| < 10 | O=C(Nc1ccc(Cl)cc1)Nc1ccc(-c2cccc(F)c2)s1 | Active | > 10 | < 50 |  |
| < 10 | O=C(Nc1ccc(Cl)cc1)Nc1csc(-c2ccccc2)c1 | Active | > 10 | < 50 |  |
| < 10 | CC(=O)c1cccc(-c2ccc(NC(=O)Nc3ccc(Cl)cc3)s2)c1 | Active | > 10 | < 50 |  |
| < 10 | COc1ccccc1-c1ccc(NC(=O)Nc2ccc(Cl)cc2)s1 | Active | > 10 | < 50 |  |
| < 10 | O=C(Nc1ccc(Cl)cc1)Nc1ccc(-c2ccc(Cl)cc2)s1 | Active | > 10 | < 50 |  |
| < 10 | O=C(Nc1ccc(Cl)cc1)Nc1ncc(-c2ccccc2)s1 | Active | > 10 | < 50 |  |
| < 10 | COc1ccc(-c2cccc(N3CCCC3)n2)cc1NC(=O)Nc1ccc(Cl)cc1 | Active | > 10 | < 50 |  |
| < 10 | O=C(Nc1ccc(Cl)cc1)Nc1ccc(-c2cccc(Cl)c2)s1 | Active | > 10 | < 50 |  |
| < 10 | O=C(Nc1ccc(Cl)cc1)Nc1ccc(-c2ccc(Cl)c(Cl)c2)s1 | Active | > 10 | < 50 |  |
| < 10 | O=C(Nc1ccc(Cl)cc1)Nc1ccc(-c2ccc(F)cc2)s1 | Active | > 10 | < 50 |  |
| < 10 | CS(=O)(=O)c1cccc(-c2ccc(NC(=O)Nc3ccc(Cl)cc3)s2)c1 | Active | > 10 | < 50 |  |
| < 10 | Cc1cccc(-c2ccc(NC(=O)Nc3ccc(Cl)cc3)s2)c1 | Active | > 10 | < 50 |  |

Further lines, the compound ahead of its results:

| SMILES | Emax (Cannabinoid receptor 2 [4]) [%] | inhibition (INH) (Cannabinoid receptor 1 [2]) | IC50 (Cannabinoid receptor 2 [3]) [µM] | inhibition (Cannabinoid receptor 2 [5]) [%] | other results |
| --- | --- | --- | --- | --- | --- |
| O=C(Nc1ccc(Cl)cc1)Nc1cccc(-c2ccc[nH]2)c1 |  |  |  |  | Kd (Cannabinoid receptor 1 [1]): 1.4 nM |
| O=C(Nc1ccc(Cl)cc1)Nc1ccc(-c2ccncc2)s1 | < 10 | Active | > 10 | < 50 | IC50 (Cannabinoid receptor 1 [7]): 263 nM |
| O=C(Nc1ccc(Cl)cc1)N[C@@H]1CCCN(c2ccccc2)C1 | < 10 | Active | > 10 | < 50 | IC50 (Cannabinoid receptor 1 [7]): > 10000 nM; IC50 (Cannabinoid receptor 1 [8]): 3880 nM |
| O=C(Nc1ccc(Cl)cc1)Nc1cc(-c2ccccc2)ccn1 | < 10 | Active | > 10 | < 50 | IC50 (Cannabinoid receptor 1 [7]): > 10000 nM; IC50 (Cannabinoid receptor 1 [9]): > 10000 nM; IC50 (Cannabinoid receptor 1 [8]): 156 nM |
| O=C(Nc1ccc(Cl)cc1)Nc1ccnc(-c2ccccc2)c1 | < 10 | Active | > 10 | < 50 | IC50 (Cannabinoid receptor 1 [7]): 2770 nM; IC50 (Cannabinoid receptor 1 [8]): 233 nM |
| COc1ccc(-c2ccc(NC(=O)Nc3ccc(Cl)cc3)s2)cc1 | < 10 | Active | > 10 | < 50 |  |
| O=C(Nc1ccc(Cl)cc1)Nc1ccc(-c2ccc(F)cc2F)s1 | < 10 | Active | > 10 | < 50 |  |
| O=C(Nc1ccc(Cl)cc1)Nc1cncc(-c2ccccc2)c1 | < 10 | Active | > 10 | < 50 | IC50 (Cannabinoid receptor 1 [7]): > 10000 nM; IC50 (Cannabinoid receptor 1 [8]): 292 nM |
| COc1cccc(-c2ccc(NC(=O)Nc3ccc(Cl)cc3)s2)c1 | < 10 | Active | > 10 | < 50 |  |
| O=C(Nc1ccc(Cl)cc1)Nc1ccc(-c2ccccc2Cl)s1 | < 10 | Active | > 10 | < 50 |  |
| O=C(Nc1ccc(Cl)cc1)Nc1cc(-c2ccccc2)cs1 | < 10 | Active | > 10 | < 50 | IC50 (Cannabinoid receptor 1 [9]): 776 nM |
| O=C(Nc1ccc(Cl)cc1)Nc1ccc(-c2cc(Cl)cc(Cl)c2)s1 | < 10 | Active | > 10 | < 50 |  |
| COC(=O)c1cccc(-c2ccc(NC(=O)Nc3ccc(Cl)cc3)s2)c1 | < 10 | Active | > 10 | < 50 | IC50 (Cannabinoid receptor 1 [7]): 2350 nM |
| O=C(Nc1ccc(Cl)cc1)Nc1cccc(-c2ccc(F)cc2)c1 |  |  |  |  | half-life ([10]; liver microsomes): > 300 min |
| O=C(Nc1ccc(Cl)cc1)Nc1cccc(-c2cccc(N3CCCC3)n2)c1 |  | Active | > 10 | < 50 | microsomal CLint at […] [11]: 114 µL/min/mg; IC50 (Cannabinoid receptor 1 [9]): 288 nM; t1/2 ([10]; microsomes): 13 min; half-life [12]: 13.4 min; Papp [13]: 2.2 ×10⁻⁶ cm/s; Papp [14]: 2.6 ×10⁻⁶ cm/s; IC50 (Cannabinoid receptor 1 [15]): 115 nM; pIC50 (Cannabinoid receptor 1 [16]): 6.91; Emax (Cannabinoid receptor 1 [6]): < 30%; solubility kinetic at 2 h, 400 µM [17]: < 0.5 µM |
| CN(C)c1cccc(-c2ccc(NC(=O)Nc3ccc(Cl)cc3)s2)c1 | < 10 | Active | > 10 | < 50 | IC50 (Cannabinoid receptor 1 [16]): 2570 nM |
| O=C(Nc1ccc(Cl)cc1)Nc1cccc(-c2ccccc2)n1 | < 10 | Active | > 10 | < 50 | IC50 (Cannabinoid receptor 1 [7]): > 10000 nM; IC50 (Cannabinoid receptor 1 [8]): 3530 nM |
